Data reported in ChEMBL document CHEMBL3272012, “5-(Tetradecyloxy)-2-furancarboxylic acid and related hypolipidemic fatty acid-like alkyloxyarylcarboxylic acids” (J Med Chem, 1977).
Blank lines part the entries; values can stand above or below the compound they belong to.

Experiments:
Rattus norvegicus [1] = assay: Increase in liver weight in Wistar rat at 524 umol/kg/day administered through diet for 4 days; assay type: ADME, organism-based; conditions: in vivo, po, 96 h
Rattus norvegicus [2] = assay: Hypolipidemic activity in Wistar rat assessed as reduction in plasma triglyceride level at 524 umol/kg/day administered through diet for 4 days; assay type: functional; conditions: 96 h
Rattus norvegicus [3] = assay: Hypolipidemic activity in Wistar rat assessed as reduction in plasma cholesterol level at 524 umol/kg/day administered through diet for 4 days; assay type: functional; conditions: 96 h
How it was run: (§1)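 Young male Wistar rats, 170-190 g initial weight, groups of six, given compound mixed thoroughly into Purina Lab Chow ad libitum for 4 or 10 days as stated. Daily dose calculated from food consumption and body weight. Bled by cardiac puncture at end of treatment; plasma cholesterol measured by automated procedure. Expressed as percent reduction versus simultaneous untreated control group; Student's t test.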

Rattus norvegicus [4] = assay: Increase in liver weight in Wistar rat at 944 umol/kg/day administered through diet for 10 days; assay type: ADME, organism-based; conditions: in vivo, po, 240 h
Rattus norvegicus [5] = assay: Hypolipidemic activity in Wistar rat assessed as reduction in plasma cholesterol level at 944 umol/kg/day administered through diet for 10 days; assay type: functional; conditions: 240 h
How it was run: (§2)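 Young male Wistar rats (initial weight 170-190 g), groups of six, fed compound mixed into Purina Lab Chow ad libitum for 4 or 10 days; daily dose calculated from food consumption and body weight. Bled by cardiac puncture; plasma cholesterol and triglycerides by automated procedures; percent reduction versus simultaneous untreated controls, Student's t test.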

Rattus norvegicus [6] = assay: Increase in cholesterol level in Wistar rat liver at 89 umol/kg/day administered through diet for 10 days; assay type: ADME, organism-based; conditions: in vivo, po, 240 h
Rattus norvegicus [7] = assay: Hypolipidemic activity in Wistar rat assessed as reduction in plasma triglyceride level at 944 umol/kg/day administered through diet for 10 days; assay type: functional; conditions: 240 h
Rattus norvegicus [8] = assay: Hypolipidemic activity in Wistar rat assessed as reduction in plasma cholesterol level at 303 umol/kg/day administered through diet for 10 days; assay type: functional; conditions: 240 h
How it was run: (§3)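 Young male Wistar rats, 170-190 g at start, in groups of six, given compound mixed into Purina Lab Chow ad libitum for 4 or 10 days as stated. Daily dose was calculated from food consumption and body weight. Plasma was taken by cardiac puncture at the end and cholesterol measured by automated procedure. Results are % reduction versus a concurrent untreated control group, with Student's t test.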

Rattus norvegicus [9] = assay: Increase in cholesterol level in Wistar rat liver at 944 umol/kg/day administered through diet for 10 days; assay type: ADME, organism-based; conditions: in vivo, po, 240 h
Rattus norvegicus [10] = assay: Increase in liver weight in Wistar rat at 89 umol/kg/day administered through diet for 10 days; assay type: ADME, organism-based; conditions: in vivo, po, 240 h
Rattus norvegicus [11] = assay: Hypolipidemic activity in Wistar rat assessed as reduction in plasma cholesterol level at 89 umol/kg/day administered through diet for 10 days; assay type: functional; conditions: 240 h; how it was run: as §2
Rattus norvegicus [12] = assay: Increase in liver weight in Wistar rat at 303 umol/kg/day administered through diet for 10 days; assay type: ADME, organism-based; conditions: in vivo, po, 240 h
Rattus norvegicus [13] = assay: Hypolipidemic activity in Wistar rat assessed as reduction in plasma triglyceride level at 89 umol/kg/day administered through diet for 10 days; assay type: functional; conditions: 240 h
Rattus norvegicus [14] = assay: Hypolipidemic activity in Wistar rat assessed as reduction in plasma triglyceride level at 303 umol/kg/day administered through diet for 10 days; assay type: functional; conditions: 240 h
How it was run: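 Young male Wistar rats, 170-190 g initial weight, six per group, fed drug mixed thoroughly into Purina Lab Chow ad libitum for the stated days; daily dose calculated from food consumption and body weight. Bled by cardiac puncture at end; plasma cholesterol and triglycerides by automated procedures, expressed as percent reduction versus simultaneous untreated controls; Student's t test.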

Rattus norvegicus [15] = assay: Increase in cholesterol level in Wistar rat liver at 303 umol/kg/day administered through diet for 10 days; assay type: ADME, organism-based; conditions: in vivo, po, 240 h
Rattus norvegicus [16] = assay: Hypolipidemic activity in Wistar rat assessed as reduction in plasma cholesterol level at 463 umol/kg/day administered through diet for 4 days; assay type: functional; conditions: 96 h; how it was run: as §1
Rattus norvegicus [17] = assay: Increase in liver weight in Wistar rat at 463 umol/kg/day administered through diet for 4 days; assay type: ADME, organism-based; conditions: in vivo, po, 96 h
Rattus norvegicus [18] = assay: Hypolipidemic activity in Wistar rat assessed as reduction in plasma triglyceride level at 463 umol/kg/day administered through diet for 4 days; assay type: functional; conditions: 96 h
Rattus norvegicus [19] = assay: Hypolipidemic activity in Wistar rat assessed as reduction in plasma triglyceride level at 369 umol/kg/day administered through diet for 4 days; assay type: functional; conditions: 96 h
How it was run: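 Young male Wistar rats, 170-190 g at start, six per group, given compound mixed into Purina Lab Chow, fed ad libitum for 4 or 10 days. Daily dose calculated from food consumption and body weight. Rats bled by cardiac puncture at end of treatment. Plasma triglycerides determined by automated procedure. Expressed as percent reduction versus a concurrent untreated control group, Student's t test.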

Rattus norvegicus [20] = assay: Hypolipidemic activity in Wistar rat assessed as reduction in plasma cholesterol level at 369 umol/kg/day administered through diet for 4 days; assay type: functional; conditions: 96 h; how it was run: as §3
Rattus norvegicus [21] = assay: Increase in liver weight in Wistar rat at 369 umol/kg/day administered through diet for 4 days; assay type: ADME, organism-based; conditions: in vivo, po, 96 h

Activity (Rattus norvegicus [1]): 1%
Compound: CCCCCCCCCCCCCCOc1ccco1
inhibition in vivo at 524 µmol/kg (Rattus norvegicus [2]): 0% | inhibition in vivo at 524 µmol/kg (Rattus norvegicus [3]): 0%

Activity (Rattus norvegicus [4]): 20% | Activity (Rattus norvegicus [6]): 38% | Activity (Rattus norvegicus [9]): 151% | Activity (Rattus norvegicus [10]): 8% | Activity (Rattus norvegicus [12]): 7% | Activity (Rattus norvegicus [15]): 97%
Compound: CCCCCCCCCCCCc1ccc(C(=O)CC(=O)OC)cc1
inhibition in vivo at 944 µmol/kg (Rattus norvegicus [5]): 53% | inhibition in vivo at 944 µmol/kg (Rattus norvegicus [7]): 84% | inhibition in vivo at 303 µmol/kg (Rattus norvegicus [8]): 37% | inhibition in vivo at 89 µmol/kg (Rattus norvegicus [11]): 4% | inhibition in vivo at 89 µmol/kg (Rattus norvegicus [13]): 6% | inhibition in vivo at 303 µmol/kg (Rattus norvegicus [14]): 63%

Activity (Rattus norvegicus [17]): 4%
Compound: CCCCCCCCCCCCCCSc1ccc(C(=O)O)s1
inhibition in vivo at 463 µmol/kg (Rattus norvegicus [16]): 15% | inhibition in vivo at 463 µmol/kg (Rattus norvegicus [18]): 61%

Activity (Rattus norvegicus [21]): 6%
Compound: CCCCCCCCCCCCCCOc1ccc(C(=O)C(Cl)(Cl)Cl)o1
inhibition in vivo at 369 µmol/kg (Rattus norvegicus [19]): 33% | inhibition in vivo at 369 µmol/kg (Rattus norvegicus [20]): 9%
